One may read the GI50 as the concentration that inhibits growth by half. The term IC50 denotes the concentration needed to halve the response being measured. A high value points to lower potency.

The test system of test [1] is TMD8. The test is described as follows: Antiproliferative activity against human TMD8 cells assessed as inhibition of cell growth incubated for 72 hrs by Celltiter-Glo luminescent assay. It counts as functional. An outline of the steps: (§1)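 Exponentially growing cells were seeded at 1 × 10⁴ per 100 μL. HBL-1 and TMD8 were kept in RPMI with 10% FBS, 2 mM glutamine and 10 mM HEPES; OCI-LY1 in Iscove's medium with 20% FBS; all at 37 °C and 5% CO2. Cells were exposed to DMSO or 2-fold serial dilutions from 100 μM for 72 h, in triplicate on one plate. CellTiter-Glo luminescence was read after 1 h. Growth inhibition was calculated against control, accounting for initial cell number, and GI50 was fitted.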
Background: Cellular ATP, detected with luciferase, serves as a proxy for viable cell number.

Test [2] is described as follows: Antiproliferative activity against human HBL1 cells assessed as inhibition of cell growth incubated for 72 hrs by Celltiter-Glo luminescent assay. It counts as functional. The procedure, abridged:
as §1

Test [3] concerns the target T1, Mucosa-associated lymphoid tissue lymphoma translocation protein 1 (Homo sapiens, UniProt Q9UDY8).
T1 sequence (Q9UDY8 whole entry): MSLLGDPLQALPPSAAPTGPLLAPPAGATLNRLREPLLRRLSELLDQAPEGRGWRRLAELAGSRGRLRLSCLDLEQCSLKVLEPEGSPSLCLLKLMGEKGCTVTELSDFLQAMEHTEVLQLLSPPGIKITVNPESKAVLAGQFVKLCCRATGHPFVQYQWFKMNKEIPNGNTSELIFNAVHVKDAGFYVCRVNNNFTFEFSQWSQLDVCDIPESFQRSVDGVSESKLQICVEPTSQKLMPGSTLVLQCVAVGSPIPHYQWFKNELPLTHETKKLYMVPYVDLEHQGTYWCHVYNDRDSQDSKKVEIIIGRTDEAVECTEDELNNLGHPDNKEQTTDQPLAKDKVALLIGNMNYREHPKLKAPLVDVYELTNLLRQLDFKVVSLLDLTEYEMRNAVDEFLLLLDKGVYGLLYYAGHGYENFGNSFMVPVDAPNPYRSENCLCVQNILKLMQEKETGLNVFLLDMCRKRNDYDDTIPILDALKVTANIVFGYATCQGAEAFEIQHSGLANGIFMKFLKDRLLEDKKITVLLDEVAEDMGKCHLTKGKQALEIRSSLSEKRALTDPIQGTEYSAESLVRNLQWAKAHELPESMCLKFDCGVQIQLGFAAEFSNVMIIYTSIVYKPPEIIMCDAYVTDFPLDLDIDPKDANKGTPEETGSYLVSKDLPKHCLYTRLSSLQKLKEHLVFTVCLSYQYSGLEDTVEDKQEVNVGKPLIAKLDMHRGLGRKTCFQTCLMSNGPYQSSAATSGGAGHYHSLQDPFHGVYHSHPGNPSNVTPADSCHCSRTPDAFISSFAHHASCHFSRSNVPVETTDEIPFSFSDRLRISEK
The test is described as follows: Inhibition of N-terminal his-tagged GCN4 leucine zipper fused human MALT1 […] expressed in Escherichia coli using Ac-LVSR-AMC as substrate by HTS assay.

The subject of test [4] is OCI-Ly1. The test is described as follows: Antiproliferative activity against human OCI-Ly1 cells assessed as inhibition of cell growth incubated for 72 hrs by Celltiter-Glo luminescent assay. In kind it is functional. The procedure, abridged: as §1

The structures appear in SMILES notation. The source made the active and inactive calls. The rule behind the calls is not given here.

With `O=C(NCc1cccs1)c1sc(=S)n2c1[nH]c(=O)c1cc(Br)ccc12`, the GI50 in test [1] turned out to be 22 µM; in test [2] it was 13 µM. The compound further had an IC50 in test [3] of 4.1 µM. The result in test [4] was inactive.
Turning to `COC(=O)c1ccc2c(=O)[nH]c3c(C(=O)Nc4ccc(Cl)cc4)sc(=S)n3c2c1`, the GI50 was found to be 4.4 µM in test [1], 14.8 µM in test [2] and 18.6 µM in test [4]. Moreover, in test [3], half-maximal inhibition (IC50) required 5.1 µM.
In the case of `O=C(Nc1ccc([N+](=O)[O-])cc1)c1sc(=S)n2c1[nH]c(=O)c1ccccc12`, the GI50 in test [1] was 4 µM; in test [2], 14.3 µM; in test [4], 21 µM. This compound showed an IC50 in test [3] of 6.7 µM.
With `CC(C)c1ccc(S(=O)(=O)Nc2ccc(N3CCC(Cc4ccccc4)CC3)cc2C(=O)O)cc1`, half-maximal inhibition in test [3] (IC50) was put at 12.3 µM.
For `COc1ccccc1NC(=O)c1sc(=S)n2c1[nH]c(=O)c1cc(Cl)ccc12`, the values for the GI50 in test [1], in test [2] and in test [4] were 17 µM, 17 µM and 23 µM, respectively. This compound also came in with an IC50 in test [3] of 6.1 µM.
As for `COc1cccc(CNC(=O)c2sc(=S)n3c2[nH]c(=O)c2cc(Cl)ccc23)c1`, the GI50 came out at 21.6 µM in test [1] and 28.2 µM in test [2]. In test [3], this compound had an IC50 of 12.8 µM.
As to `COC(=O)c1ccc2c(=O)[nH]c3c(C(=O)Nc4ccc(Cl)c(Cl)c4)sc(=S)n3c2c1`, 6.9 µM corresponded to half-maximal inhibition in test [3] (IC50). This lies in the single-digit micromolar range.
Take `COc1ccc(OC)c(NC(=O)c2sc(=S)n3c2[nH]c(=O)c2cc(OC)ccc23)c1`: in test [3], the IC50 is more than 25 µM.
As to `COc1ccc(OC)c(NC(=O)c2sc(=S)n3c2[nH]c(=O)c2ccccc23)c1`, the IC50 in test [3] is more than 25 µM.
In turn, `CCc1ccccc1NC(=O)c1sc(=S)n2c1[nH]c(=O)c1cc(F)c(F)cc12` had an IC50 in test [3] of 5.2 µM. In other words, the single-digit micromolar range.
Same read-out and setting: the same measure for `COc1ccccc1NC(=O)c1sc(=S)n2c1[nH]c(=O)c1ccc(Br)cc12`: 7.7 µM.
The compound `O=C(Nc1ccccc1Cl)c1sc(=S)n2c1[nH]c(=O)c1ccccc12` gave an IC50 in test [3] of 20.4 µM. Compared with the last compound, the IC50 is about 2.6-fold higher.
Consider `COc1ccc(OC)c(NC(=O)c2sc(=S)n3c2[nH]c(=O)c2ccc(Br)cc23)c1`, for which the IC50 in test [3] was 18.8 µM. This IC50 and that of the compound before are within 1.5-fold of each other.
For `Cc1ccccc1C1CCN(c2ccc(NC(=O)c3ccc(Cl)cc3)c(C(=O)O)c2)C1` (stereo unspecified), half-maximal inhibition in test [3] (IC50) was put at 12 µM.
Compound `COC(=O)c1ccc2c(=O)[nH]c3c(C(=O)Nc4cccc(Cl)c4[N+](=O)[O-])sc(=S)n3c2c1` came in with an IC50 in test [3] of 3 µM.
As for `COc1ccc(OC)c(NC(=O)c2sc(=S)n3c2[nH]c(=O)c2cc(Cl)ccc23)c1`, the values for the GI50 in test [1], in test [2] and in test [4] were 12.4 µM, 14 µM and 28.1 µM, respectively. Besides, the IC50 in test [3] came to 3.2 µM.
Take `COC(=O)c1ccc2c(=O)[nH]c3c(C(=O)Nc4cc(Cl)cc(Cl)c4)sc(=S)n3c2c1`: in test [3], the IC50 was 2.5 µM.
As for `O=C(Nc1cc(Cl)cc(Cl)c1)c1sc(=S)n2c1[nH]c(=O)c1cc(Br)ccc12`, the GI50 in test [1] came to 3.9 µM; in test [2], 18.4 µM; in test [4], 20.2 µM. Further, the IC50 in test [3] is 3.3 µM.
`CCc1ccccc1NC(=O)c1sc(=S)n2c1[nH]c(=O)c1cc(Br)ccc12` had an IC50 in test [3] of 4.4 µM. This lies in the single-digit micromolar range.
Regarding `COC(=O)c1ccc2c(=O)[nH]c3c(C(=O)Nc4ccc(F)cc4F)sc(=S)n3c2c1`, the GI50 in test [1] worked out at 28.2 µM; in test [2] it was 14.2 µM; in test [4] it was 21.6 µM. This compound had an IC50 in test [3] of 12.2 µM.
Taken in the same sequence, the figures for `CCOc1ccc(OCC)c(NC(=O)c2sc(=S)n3c2[nH]c(=O)c2ccc(Cl)cc23)c1` were 12.1 µM, 12.1 µM, 25.6 µM and 4.7 µM.
Take `CCc1ccc(NC(=O)c2sc(=S)n3c2[nH]c(=O)c2ccccc23)cc1`: in test [3], the IC50 was more than 25 µM.
Take `COc1ccc(OC)c(NC(=O)c2sc(=S)n(-c3cccc(C#N)c3)c2NC(=O)CCl)c1`: the GI50 stood at 1.6 µM in test [1], 1.7 µM in test [2] and 11.8 µM in test [4]. The compound further gave an IC50 in test [3] of 5.5 µM.
Regarding `COc1ccc(OC)c(NC(=O)c2sc(=S)n(-c3cccc(F)c3)c2NC(=O)CCl)c1`, the 50% growth inhibitory concentration (GI50) in test [1] is 1.5 µM; in test [2], 1.6 µM; in test [4], 12.1 µM. Moreover, in test [3], the midpoint of inhibition, the IC50, lay at 3.8 µM.
Take `O=C(NCc1ccccc1Cl)c1sc(=S)n2c1[nH]c(=O)c1cc(Cl)ccc12`: the values for the GI50 in test [1] and in test [2] were 33 µM and 25 µM, respectively. In test [3], this compound displayed an IC50 of 5.3 µM. The result in test [4] was inactive.
`COc1ccc(NC(=O)c2sc(=S)n3c2[nH]c(=O)c2ccccc23)cc1` had an IC50 in test [3] of more than 25 µM.
`O=C(Nc1ccc([N+](=O)[O-])cc1)c1sc(=S)n2c1[nH]c(=O)c1ccc(Cl)cc12` yielded an IC50 in test [3] of 2.6 µM.
`O=C(Nc1ccc(Cl)cc1)c1sc(=S)n2c1[nH]c(=O)c1ccccc12` came in with an IC50 in test [3] of more than 25 µM.
`Cc1ccccc1NC(=O)c1sc(=S)n2c1[nH]c(=O)c1ccc(Cl)cc12`: it took 11 µM to reach half-maximal inhibition in test [3] (IC50).
The compound `O=C(Nc1ccccc1)c1sc(=S)n2c1[nH]c(=O)c1ccccc12` displayed an IC50 in test [3] of more than 25 µM.
On the same count and under the same terms, the same measure for `CCc1ccccc1NC(=O)c1sc(=S)n2c1[nH]c(=O)c1ccc(C(=O)OC)cc12`: 3.2 µM.
For `O=C(O)c1cccc(NC(=O)c2sc(=S)n3c2[nH]c(=O)c2ccc(Cl)cc23)c1`, the GI50 in test [1], in test [2] and in test [4] was 22.8 µM in each case. Further, the IC50 in test [3] worked out at 8.36 µM.
For `O=C(Nc1cc(Cl)cc(Cl)c1)c1sc(=S)n2c1[nH]c(=O)c1ccc(Cl)cc12`, the IC50 in test [3] was found to be 7.4 µM.
`O=C(Nc1cc(Cl)cc(Cl)c1)c1sc(=S)n2c1[nH]c(=O)c1ccccc12`: the GI50 was 3.7 µM in test [1], 8 µM in test [2] and 10 µM in test [4]. The IC50 in test [3] came out at 2.2 µM.
As for `COc1ccc(OC)c(NC(=O)c2sc(=S)n3c2[nH]c(=O)c2cc(Br)ccc23)c1`, the GI50 in test [1] stood at 11 µM; in test [2], 11.7 µM; in test [4], 12.9 µM. Also, the IC50 in test [3] amounted to 6.9 µM.
As to `O=C(NCc1ccco1)c1sc(=S)n2c1[nH]c(=O)c1cc(Br)ccc12`, the values for the GI50 in test [1], in test [2] and in test [4] were 16.2 µM, 13.2 µM and 36.8 µM, respectively. For the same compound, the IC50 in test [3] stood at 5.2 µM.
Taken in the same sequence, the figures for `Cc1ccc(Cl)cc1NC(=O)c1sc(=S)n2c1[nH]c(=O)c1cc3c(cc12)OCO3` were 12 µM, 32 µM, 48 µM and 3.6 µM.
Taken in the same sequence, the figures for `CSc1ccc2c(c1)N(CCC1CCCCN1C)c1ccccc1S2` (stereo unspecified) [THIORIDAZINE] were 5.9 µM, 6.6 µM, 13.4 µM and 4.1 µM.
In the case of `Cc1ccc(S(=O)(=O)C2=C(O)C(=O)N(Cc3ccc(F)cc3)C2c2ccc(C(C)C)cc2)cc1` (stereo unspecified), in test [3], the IC50 worked out at 13 µM.
The compound `COc1ccc(OC)c(NC(=O)c2sc(=S)n3c2[nH]c(=O)c2ccc(F)cc23)c1` returned an IC50 in test [3] of 17 µM.
With `COc1ccc(OC)c(NC(=O)c2sc(=S)n3c2[nH]c(=O)c2cc(OC)c(OC)cc23)c1`, the IC50 in test [3] was more than 25 µM.
Turning to `O=C(Nc1cccc(Cl)c1[N+](=O)[O-])c1sc(=S)n2c1[nH]c(=O)c1ccc(Cl)cc12`, in test [3], the IC50 came to 4.4 µM.
Regarding `O=C(Nc1ccc(Cl)c(Cl)c1)c1sc(=S)n2c1[nH]c(=O)c1ccccc12`, the IC50 in test [3] is more than 25 µM.
The same measure, in the same setting: the same measure for `COc1ccccc1NC(=O)c1sc(=S)n2c1[nH]c(=O)c1ccccc12`: more than 25 µM; for `CCc1ccccc1NC(=O)c1sc(=S)n2c1[nH]c(=O)c1ccccc12`: 14.7 µM.
Same read-out and setting: then `CCc1ccccc1NC(=O)c1sc(=S)n2c1[nH]c(=O)c1ccc(Cl)cc12`, with 5.1 µM.
Compound `COc1ccc(OC)c(NC(=O)c2sc(=S)n3c2[nH]c(=O)c2cc(F)c(F)cc23)c1` showed an IC50 in test [3] of 11.6 µM. This IC50 is about 2.3-fold higher than that of the compound before.
With `Cc1ccc2c(c1)c(=O)[nH]c1c(C(=O)Nc3ccccc3C)sc(=S)n12`, the GI50 in test [1] and in test [2] was 24.7 µM throughout. For the same compound, in test [3], the IC50 is 21.1 µM.
On to `COc1cccc(NC(=O)c2sc(=S)n3c2[nH]c(=O)c2ccccc23)c1`, for which the IC50 in test [3] is more than 25 µM.
On to `COc1ccc(OC)c(NC(=O)c2sc(=S)n3c2[nH]c(=O)c2ccc(OC)cc23)c1`, for which the half-maximal inhibitory concentration (IC50) in test [3] is more than 25 µM.
Turning to `COC(=O)c1ccc2c(=O)[nH]c3c(C(=O)Nc4ccc([N+](=O)[O-])cc4)sc(=S)n3c2c1`, in test [3], the IC50 was determined as 4.3 µM.

(Values after ChEMBL document CHEMBL5032510, “Identification of Novel Fused Heteroaromatics-Based MALT1 Inhibitors by High-Throughput Screening to Treat B Cell Lymphoma” (J Med Chem, 2021).)
